Measurements taken from paper PMC11383987 (bioRxiv, 2024).
Numbering of substitutions follows the chain as printed.

Assays:
[1] = target: T1, PIN8 Y150F (Arabidopsis thaliana, UniProt Q9LFP6, Y150F); assay: SSM electrophysiology peak current response, PIN8 Y150F proteoliposomes; assay type: biochemical; conditions: for Imax: PIN8 Y150F
T1 sequence (Q9LFP6 1-367 Y150F): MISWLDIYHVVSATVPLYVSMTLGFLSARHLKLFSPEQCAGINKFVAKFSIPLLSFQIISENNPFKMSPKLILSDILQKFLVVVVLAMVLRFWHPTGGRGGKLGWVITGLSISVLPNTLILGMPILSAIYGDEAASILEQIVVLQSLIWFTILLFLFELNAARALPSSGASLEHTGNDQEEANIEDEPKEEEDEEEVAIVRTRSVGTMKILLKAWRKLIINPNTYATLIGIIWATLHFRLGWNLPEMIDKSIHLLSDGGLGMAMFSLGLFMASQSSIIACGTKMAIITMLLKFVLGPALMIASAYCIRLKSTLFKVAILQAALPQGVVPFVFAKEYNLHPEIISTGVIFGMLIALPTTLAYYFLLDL

[2] = target: T2, PIN8 S55A (Arabidopsis thaliana, UniProt Q9LFP6, S55A); assay: SSM electrophysiology peak current response, PIN8 S55A proteoliposomes; assay type: biochemical; conditions: for Imax: PIN8 S55A
T2 sequence (Q9LFP6 1-367 S55A): T1 sequence (Q9LFP6 1-367 Y150F) with S55A, F150Y

[3] = target: T3, PIN8 N117A (Arabidopsis thaliana, UniProt Q9LFP6, N117A); assay: SSM electrophysiology peak current response, PIN8 N117A proteoliposomes; assay type: biochemical; conditions: 100 μM or 2 mM substrate, relative to WT
T3 sequence (Q9LFP6 1-367 N117A): T1 sequence (Q9LFP6 1-367 Y150F) with N117A, F150Y
In short: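 The N117A point mutant of PIN8 was made by site-directed mutagenesis. It was reconstituted in proteoliposomes in Ca2+-free Ringer pH 7.4 and immobilised on SSM sensors. Peak currents were recorded after a single solution exchange to 100 μM or 2 mM substrate and expressed relative to wild type. Mean ± s.e.m., n = 3 sensors; one-way ANOVA.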

[4] = target: T4, PIN8 (Arabidopsis thaliana, UniProt Q9LFP6); assay: KD of substrate binding by competition with NPA binding current; conditions: KD relative to IAA
T4 sequence (Q9LFP6 1-367): T1 sequence (Q9LFP6 1-367 Y150F) with F150Y
In short: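 Purified PIN8 (LMNG) was reconstituted at LPR 10 into soy polar lipid/POPC liposomes in Ca2+-free Ringer pH 7.4 and adsorbed on SSM sensors. Current from 100 µM NPA was recorded with test compound at 0–1000 µM in both activating and non-activating solutions (3 s single exchange). KD was taken as the half-maximal point of a one-site fit of peak current inhibition. n = 3 sensors, 3 technical replicates each.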

[5] = target: T4, PIN8; conditions: read-out: KD of IAA binding by PIN8, previously described; cited from earlier work
[6] = target: T4, PIN8; assay: Xenopus oocyte efflux assay, PIN8; assay type: cell-based; conditions: PIN8 in oocytes, NPA-sensitive, internal concentration 1 µM
In short: (§1)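 Xenopus oocytes received 150 ng PIN8 or PIN3 cRNA; PIN3 was given with or without 75 ng PID kinase cRNA. [3H]-IAA or [3H]-2,4-D was injected to an internal 1 µM, ± 10 μM NPA internally. Residual radioactivity per oocyte was counted by scintillation over a time course (10 oocytes per point) and set against the initial 100%. %/min rates came from linear regression; each replicate used a different female.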

[7] = test system: A. thaliana PIN3; assay: Xenopus oocyte efflux assay, PIN3 with PID kinase; assay type: cell-based, Arabidopsis thaliana; conditions: PIN3 with PID kinase in oocytes, NPA-sensitive, internal concentration 1 µM
In short: as §1

[8] = test system: A. thaliana stem segments (wild type and pin1 mutants); assay: Arabidopsis stem segment transport assay; parameters: species or system Arabidopsis thaliana
In short: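 Stem sections (2 cm) were cut above the rosette of 5-week-old Col-0 or pin1 plants. They were inverted into buffer (500 pM IAA, 1% sucrose, 5 mM MES pH 5.5) ± 100 μM NPA for 2 h. They were then moved to buffer with 417 nM [3H]-IAA or [3H]-2,4-D ± NPA for 2 h. Three 5 mm segments were dissected and counted by liquid scintillation.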

With `O=C(O)COc1ccc(Cl)cc1` [4-CPA, 4-chlorophenoxyacetic acid] as the compound, how does the EC50 [1] read?
Its EC50 is 710 ± 228 µM.

And the Imax [1]?
Its Imax is 5 ± 0.9 nA.

And the EC50 [2]?
Its EC50 is 328 ± 15 µM.

And the Imax [2]?
Its Imax is 11 ± 1 nA.

What about the “current response with N117A mutation” value [3] of the same compound?
Its value is “abolishes the current response”.

What about the “affinity lower compared to IAA” value [4] of the same compound?
Its value is ~ 8 fold.

Which results are given for `O=C(O)Cc1c[nH]c2ccccc12` [IAA, indole-3-acetic acid]?
EC50 [1]: 452 ± 32 µM; Imax [1]: 6 ± 2 nA; EC50 [2]: 213 ± 58 µM; Imax [2]: 6 ± 1 nA; effect of S55A mutation on affinity ([2]; PIN8 S55A vs WT): remains unchanged; Kd [5]: 40 ± 15 µM

Which EC50 [1] does the source give for `O=C(O)COc1ccc(Cl)cc1Cl` [2,4-D, 2,4-dichlorophenoxyacetic acid] here?
Its EC50 is 816 ± 275 µM.

And the Imax [1]?
Its Imax is 8 ± 2 nA.

And the EC50 [2]?
The EC50 was 95 ± 36 µM.

And the Imax [2]?
Its Imax is 6 ± 0.6 nA.

What about the “current response with N117A mutation” value [3] of the same compound?
Its value is “abolishes the current response”.

And the “2,4-D export transport rate relative to that determined for IAA” value [6]?
Its value is “about half”.

What about the “2,4-D export rate relative to the IAA transport rate” value [7] of the same compound?
The value was “about half”.

What about the “transport in pin1 mutants” value ([8]; pin1 mutant stem segments) of the same compound?
Its value is “completely abolished”.

What about the “transport lower than IAA transport” value ([8]; wildtype plants, stem segments) of the same compound?
Its value is “about 20 fold”.
